Here are results for eight compounds from ChEMBL document CHEMBL4765271, “Design, synthesis and biological evaluation of 2,3-dihydro-5,6-dimethoxy-1H-inden-1-one and piperazinium salt hybrid derivatives as hAChE and hBuChE enzyme inhibitors” (Eur J Med Chem, 2020).

By inhibition is commonly meant the percentage by which the read-out fell short of the control. As usually defined, the IC50 is the concentration that gives 50% inhibition. As usually defined, the Ki is a measure of affinity in units of concentration, obtained from inhibition or displacement.

Assay [1] deals with T1, Acetylcholinesterase (Homo sapiens, UniProt P22303). In words: Inhibition of human erythrocyte AChE at 100 uM using acetylthiocholine as substrate measured after 5 mins by Ellman's method relative to control. The method in brief:
(§1)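 Ellman spectrophotometric assay using cholinesterases from human blood. The 1 ml medium held pH 8 phosphate buffer, DTNB (3.5 mM stock), thiocholine substrate (7 mM stock) and inhibitor. It was preincubated 5 min at 37 °C, then started by adding enzyme. Absorbance increase was read at 412 nm over 5 min intervals against control cuvettes. Each experiment was run twice.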
For orientation: Ellman's reagent forms a yellow product with free thiols.

For assay [2], the target named is T2, Cholinesterase (Homo sapiens, UniProt P06276). In words: Inhibition of human plasma BuChE at 100 uM using butyrylthiocholine as substrate measured after 5 mins by Ellman's method relative to control. The method in brief:
as §1

Assay [3] deals with T1, Acetylcholinesterase. In words: Inhibition of human erythrocyte AChE using acetylthiocholine as substrate measured after 5 mins by Ellman's method.
The target of assay [4] is T2, Cholinesterase. The experiment in a line: Inhibition of human plasma BuChE using butyrylthiocholine as substrate measured after 5 mins by Ellman's method.
For the next assay, the species on record is Homo sapiens. In words: Selectivity ratio of IC50 for human erythrocyte AChE to IC50 for human plasma BuChE. The method in brief: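 Ellman assay used cholinesterases from human blood. Inhibitor at five concentrations was pre-incubated 5 min at 37 °C in phosphate buffer pH 8 with DTNB (3.5 mM stock) and acetylthiocholine iodide substrate (7 mM stock). The reaction was started with enzyme and read as absorbance increase at 412 nm. Each run was done twice. The ratio is derived from the AChE and BuChE IC50 values.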

Assay [5] has as its target T1, Acetylcholinesterase. In words: Non competitive inhibition of human erythrocyte AChE using varying levels of acetylthiocholine iodide as substrate by Lineweaver-Burk plot analysis.
Assay [6] deals with T2, Cholinesterase. The experiment in a line: Non competitive inhibition of human plasma BuChE using varying levels of butyrylthiocholine iodide as substrate by Lineweaver-Burk plot analysis.
The next assay concerns MCF7. The experiment in a line: Cytotoxicity against human MCF7 cells after 48 hrs by MTT assay. Type of assay: ADME, cell-based. Particulars: MCF7, 48 h. (In general: Tetrazolium dyes change colour on reduction, which living cells bring about.)
In a further assay the test system is SH-SY5Y. In words: Cytotoxicity against human SH-SY5Y cells measured after 48 hrs by MTT assay. Type of assay: ADME, cell-based.
The next assay has as its system HFF. In words: Cytotoxicity against HFF cells assessed as reduction in cell viability incubated for 48 hrs by MTT assay. The class given is ADME, cell-based. The note with it: Homo sapiens.
Assay [7] addresses T1, Acetylcholinesterase.

T2 sequence (P06276 whole entry): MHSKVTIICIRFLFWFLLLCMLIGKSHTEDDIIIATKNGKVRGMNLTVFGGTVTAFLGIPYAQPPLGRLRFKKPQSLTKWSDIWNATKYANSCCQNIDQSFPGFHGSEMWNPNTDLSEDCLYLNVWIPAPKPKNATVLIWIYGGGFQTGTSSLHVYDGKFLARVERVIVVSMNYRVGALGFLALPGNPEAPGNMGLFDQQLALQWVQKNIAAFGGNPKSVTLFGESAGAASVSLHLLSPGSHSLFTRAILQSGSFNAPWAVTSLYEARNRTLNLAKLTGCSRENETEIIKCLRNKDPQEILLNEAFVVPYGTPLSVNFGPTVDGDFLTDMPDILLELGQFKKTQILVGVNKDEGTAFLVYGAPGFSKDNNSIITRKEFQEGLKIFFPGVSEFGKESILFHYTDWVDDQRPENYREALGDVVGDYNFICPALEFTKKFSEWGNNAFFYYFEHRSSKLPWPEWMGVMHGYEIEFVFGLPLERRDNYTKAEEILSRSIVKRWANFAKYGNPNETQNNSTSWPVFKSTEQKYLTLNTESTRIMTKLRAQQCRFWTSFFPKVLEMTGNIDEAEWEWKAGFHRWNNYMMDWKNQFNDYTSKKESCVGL
T1 sequence (P22303 whole entry): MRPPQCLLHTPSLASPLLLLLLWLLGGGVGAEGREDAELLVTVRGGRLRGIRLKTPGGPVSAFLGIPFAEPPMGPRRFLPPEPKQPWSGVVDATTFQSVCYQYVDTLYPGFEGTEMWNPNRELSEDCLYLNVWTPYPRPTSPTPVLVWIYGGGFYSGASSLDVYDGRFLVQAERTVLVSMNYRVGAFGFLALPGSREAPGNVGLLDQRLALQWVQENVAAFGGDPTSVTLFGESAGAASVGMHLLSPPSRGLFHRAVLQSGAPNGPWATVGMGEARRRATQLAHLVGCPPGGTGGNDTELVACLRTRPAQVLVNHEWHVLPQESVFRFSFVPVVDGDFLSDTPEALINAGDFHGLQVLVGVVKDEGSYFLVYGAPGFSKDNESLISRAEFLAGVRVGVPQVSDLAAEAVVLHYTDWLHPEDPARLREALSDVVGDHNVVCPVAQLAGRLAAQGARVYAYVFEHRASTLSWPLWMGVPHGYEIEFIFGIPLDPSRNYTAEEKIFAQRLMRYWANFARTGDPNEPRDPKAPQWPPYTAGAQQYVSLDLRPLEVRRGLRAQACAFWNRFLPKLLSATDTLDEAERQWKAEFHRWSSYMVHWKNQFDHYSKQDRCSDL

Regarding `COc1cc2c(cc1OC)C(=O)/C(=C/c1ccc(OCCBr)cc1)C2`, the inhibition on Acetylcholinesterase [1] turned out to be 6.16%; on Cholinesterase [2], 5.16%.

`COc1cc2c(cc1OC)C(=O)/C(=C/c1ccc(N3CC[N+](C)(Cc4ccccc4)CC3)cc1)C2`: the IC50 against Acetylcholinesterase [3] stood at 370 nM; at Cholinesterase [4] it was 430 nM; with MCF7 it was 1200 nM; in the assay with SH-SY5Y, 1280 nM; in the assay with HFF, 2400 nM. Besides, the Ratio IC50 in the assay listed under Homo sapiens amounted to 0.86. The Ki came out at 500 nM at Acetylcholinesterase [5] and 400 nM on Cholinesterase [6]. This compound displayed a Kinact at Acetylcholinesterase [7] of 0.5 µM.

Take `C=CC[N+]1(C)CCN(c2ccc(/C=C3\Cc4cc(OC)c(OC)cc4C3=O)cc2)CC1`: the figures for the IC50 against Acetylcholinesterase [3] and on Cholinesterase [4] were 430 nM and 25200 nM, respectively. Moreover, the Ratio IC50 in the assay filed under Homo sapiens amounted to 0.02.

Consider `CCCCC[N+]1(C)CCN(c2ccc(/C=C3\Cc4cc(OC)c(OC)cc4C3=O)cc2)CC1`, for which the IC50 against Acetylcholinesterase [3] turned out to be 540 nM; against Cholinesterase [4], 3240 nM. In the assay listed under Homo sapiens, the Ratio IC50 came to 0.17.

Regarding `COc1cc2c(cc1OC)C(=O)/C(=C/c1ccc(N3CCN(C)CC3)cc1)C2`, 320 nM corresponded to half-maximal inhibition at Acetylcholinesterase [3] (IC50). This compound also yielded an inhibition against Cholinesterase [2] of 23.9%.

Turning to `CCCC[N+]1(C)CCN(c2ccc(/C=C3\Cc4cc(OC)c(OC)cc4C3=O)cc2)CC1`, the IC50 turned out to be 540 nM on Acetylcholinesterase [3] and 21600 nM against Cholinesterase [4]. For the same compound, the Ratio IC50 in the assay filed under Homo sapiens turned out to be 0.02.

In the case of `COc1cc2c(cc1OC)C(=O)/C(=C/c1ccc(N3CC[N+](C)(Cc4ccccc4Cl)CC3)cc1)C2`, the values for the IC50 on Acetylcholinesterase [3] and against Cholinesterase [4] were 480 nM and 2160 nM, respectively. Further, the Ratio IC50 in the assay listed under Homo sapiens is 0.22.

As to `CCCCCC[N+]1(C)CCN(c2ccc(/C=C3\Cc4cc(OC)c(OC)cc4C3=O)cc2)CC1`, the IC50 on Acetylcholinesterase [3] worked out at 4250 nM; against Cholinesterase [4] it was 3600 nM. Moreover, in the assay listed under Homo sapiens, the Ratio IC50 was found to be 1.18.
